Measurements reported in ChEMBL document CHEMBL3526062, “Role of human UDP-glucuronosyltransferases in the biotransformation of the triazoloacridinone and imidazoacridinone antitumor agents C-1305 and C-1311: highly selective substrates for UGT1A10” (Drug Metab Dispos, 2012).

How the values were obtained:
[1] = target: T1, UDP-glucuronosyltransferase 1A10 (Homo sapiens, UniProt Q9HAW8); experiment: Drug metabolism assessed as human recombinant UGT1A10-mediated compound formation treated with C-1305 for 60 mins by ESI-MS/UV-vis spectroscopy in presence of 3 mM UDP-GlcUA; type: ADME; details: recombinant enzyme, 1 h
T1 sequence (Q9HAW8 whole entry): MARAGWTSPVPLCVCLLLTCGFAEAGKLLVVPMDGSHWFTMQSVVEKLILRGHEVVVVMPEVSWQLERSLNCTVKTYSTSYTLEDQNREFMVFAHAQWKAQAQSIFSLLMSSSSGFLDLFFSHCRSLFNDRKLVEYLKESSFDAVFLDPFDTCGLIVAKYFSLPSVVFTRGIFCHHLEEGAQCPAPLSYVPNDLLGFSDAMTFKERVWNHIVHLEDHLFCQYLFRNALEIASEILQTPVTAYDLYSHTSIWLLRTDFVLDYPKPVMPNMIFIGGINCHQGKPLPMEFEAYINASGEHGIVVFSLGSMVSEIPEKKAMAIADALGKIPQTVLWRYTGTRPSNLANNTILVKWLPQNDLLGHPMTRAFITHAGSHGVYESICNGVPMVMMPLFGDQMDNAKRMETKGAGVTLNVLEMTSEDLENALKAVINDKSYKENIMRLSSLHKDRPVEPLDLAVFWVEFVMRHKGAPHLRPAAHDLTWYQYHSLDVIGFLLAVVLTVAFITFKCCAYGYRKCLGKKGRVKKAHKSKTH
Method in brief: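 His-tagged recombinant human UGT expressed in baculovirus-infected insect cells, levels normalized by anti-His Western blot; 5 μg membrane protein incubated 60 min at 37°C in […] pH 7.4, 5 mM MgCl2, 5 mM saccharolactone, 2% DMSO, substrate 100 or 200 μM; started with UDP-GlcUA; ethanol stop, centrifuged; supernatant by reversed-phase HPLC-UV/ESI-MS; glucuronide confirmed by β-glucuronidase hydrolysis; triplicate.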

[2] = Drug metabolism in human intestinal microsomes assessed as metabolite formation treated with C-1305 for 60 mins by ESI-MS/UV-vis spectroscopy in presence of 3 mM UDP-GlcUA; type: ADME, Intestine, Microsome; details: 1 h
Method in brief: (§1)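 Recombinant human UGT1A1 or UGT1A9 (5 μg protein), or single-donor human liver or intestinal microsomes (20 μg), incubated in Tris-HCl pH 7.4 with 5 mM MgCl2, 5 mM saccharolactone, 2% DMSO and 100 or 200 μM substrate. Started with UDP-GlcUA, 60 min at 37°C, in triplicate. Product identified by HPLC with positive-ion ESI-MS and UV/Vis spectra, and confirmed by β-glucuronidase hydrolysis.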

[3] = target: T2, UDP-glucuronosyltransferase 1A1 (Homo sapiens, UniProt P22309); experiment: Drug metabolism assessed as human recombinant UGT1A1-mediated compound formation treated with C-1305 for 60 mins by ESI-MS/UV-vis spectroscopy in presence of 3 mM UDP-GlcUA; type: ADME; details: recombinant enzyme, 1 h; method in brief: as §1
T2 sequence (P22309 whole entry): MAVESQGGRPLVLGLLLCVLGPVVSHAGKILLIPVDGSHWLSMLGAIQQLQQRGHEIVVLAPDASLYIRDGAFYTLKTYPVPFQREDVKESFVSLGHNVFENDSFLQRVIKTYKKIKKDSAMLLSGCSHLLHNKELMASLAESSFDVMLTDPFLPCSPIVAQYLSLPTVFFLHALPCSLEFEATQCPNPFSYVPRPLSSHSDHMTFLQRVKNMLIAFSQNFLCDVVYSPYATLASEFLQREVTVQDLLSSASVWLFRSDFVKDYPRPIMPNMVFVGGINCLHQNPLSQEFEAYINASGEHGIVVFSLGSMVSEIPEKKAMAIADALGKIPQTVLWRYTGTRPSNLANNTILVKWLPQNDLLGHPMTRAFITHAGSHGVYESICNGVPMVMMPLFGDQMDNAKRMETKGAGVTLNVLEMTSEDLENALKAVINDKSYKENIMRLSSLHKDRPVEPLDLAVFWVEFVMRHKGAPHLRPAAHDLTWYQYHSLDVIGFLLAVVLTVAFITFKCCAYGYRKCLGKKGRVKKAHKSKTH

[4] = target: T3, UDP-glucuronosyltransferase 1A9 (Homo sapiens, UniProt O60656); experiment: Activity of human recombinant UGT1A9 expressed in baculovirus-infected Sf9 cells assessed as enzyme-mediated glucuronidation per mg protein at 300 uM after 60 mins by Michaelis-Menten equation in presence of 3 mM UDP-GlcUA; type: ADME; details: sf9, 1 h
T3 sequence (O60656 whole entry): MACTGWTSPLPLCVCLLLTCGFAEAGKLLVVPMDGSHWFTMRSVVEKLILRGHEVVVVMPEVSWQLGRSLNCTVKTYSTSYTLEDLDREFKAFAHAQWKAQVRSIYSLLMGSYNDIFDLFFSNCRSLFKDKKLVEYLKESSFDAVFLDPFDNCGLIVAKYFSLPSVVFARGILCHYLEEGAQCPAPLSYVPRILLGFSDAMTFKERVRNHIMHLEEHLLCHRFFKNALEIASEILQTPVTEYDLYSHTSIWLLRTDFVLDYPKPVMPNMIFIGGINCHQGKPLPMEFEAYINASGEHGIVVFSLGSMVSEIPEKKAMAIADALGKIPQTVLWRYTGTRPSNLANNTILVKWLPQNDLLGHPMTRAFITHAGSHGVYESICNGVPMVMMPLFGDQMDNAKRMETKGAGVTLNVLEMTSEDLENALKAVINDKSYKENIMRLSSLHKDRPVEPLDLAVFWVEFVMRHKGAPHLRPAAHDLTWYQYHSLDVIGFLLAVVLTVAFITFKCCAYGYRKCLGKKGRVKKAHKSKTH

[5] = target: T2, UDP-glucuronosyltransferase 1A1; experiment: Drug metabolism assessed as human recombinant UGT1A1-mediated compound formation treated with C-1311 for 60 mins by ESI-MS/UV-vis spectroscopy in presence of 3 mM UDP-GlcUA; type: ADME; details: recombinant enzyme, 1 h
[6] = target: T4, UDP-glucuronosyltransferase 1A7 (Homo sapiens, UniProt Q9HAW7); experiment: Drug metabolism assessed as human recombinant UGT1A7-mediated compound formation treated with C-1311 for 60 mins by ESI-MS/UV-vis spectroscopy in presence of 3 mM UDP-GlcUA; type: ADME; details: recombinant enzyme, 1 h
T4 sequence (Q9HAW7 whole entry): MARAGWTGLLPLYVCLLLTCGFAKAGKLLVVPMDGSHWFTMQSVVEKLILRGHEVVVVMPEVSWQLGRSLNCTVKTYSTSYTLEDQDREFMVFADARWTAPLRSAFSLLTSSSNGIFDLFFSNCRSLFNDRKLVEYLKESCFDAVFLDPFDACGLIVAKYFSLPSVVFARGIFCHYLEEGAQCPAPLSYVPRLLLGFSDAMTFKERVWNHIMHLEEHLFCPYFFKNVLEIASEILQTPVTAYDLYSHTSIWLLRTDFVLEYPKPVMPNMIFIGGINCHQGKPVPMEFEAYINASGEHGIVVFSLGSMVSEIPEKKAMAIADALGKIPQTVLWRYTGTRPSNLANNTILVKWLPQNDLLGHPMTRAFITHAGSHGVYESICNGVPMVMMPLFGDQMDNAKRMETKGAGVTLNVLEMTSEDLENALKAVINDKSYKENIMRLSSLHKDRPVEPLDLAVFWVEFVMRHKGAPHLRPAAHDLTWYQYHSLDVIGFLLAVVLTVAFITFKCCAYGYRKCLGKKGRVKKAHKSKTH

Row | Drug metabolism [1] | Drug metabolism [2] | Drug metabolism [3] | Drug metabolism [4] | Structure (SMILES) | Drug metabolism [5] | Drug metabolism [6]
1 | metabolite_detected | metabolite_detected | metabolite_detected | 0.15 nmol/min/mg | CN(C)CCCNc1ccc2nnn3c4ccc(O)cc4c(=O)c1c23 |  | 
2 |  |  |  |  | CCN(CC)CCNc1ccc2ncn3c4ccc(O)cc4c(=O)c1c23 [C-1311] | metabolite_detected | metabolite_detected
